The results in this text go back to PMC8916014 (Proceedings of the National Academy of Sciences of the …, 2022).

In data set [1] the test system is E. coli ATCC25922 with purified E. coli 70S ribosome. In words: bacterial ribosome-mediated antimicrobial block assay. Type of data set: cell-based, Escherichia coli. The settings on record: 70S ribosome 12.5 nM. Put shortly: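 MBC fold-change against E. coli with exogenous E. coli 70S ribosome was determined by virtual-colony count assay. Polymyxin B and kanamycin served as comparators. Triplicate experiments were reported as mean ± SD, with one- or two-way ANOVA and Bonferroni correction.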

Data set [2] has as its system E. coli ATCC25922 with purified LPS from E. coli O111:B4. In words: LPS-mediated antimicrobial block assay. The format is cell-based, Escherichia coli. To be noted: LPS 25 μg/mL. Put shortly:
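A virtual-colony count assay gave the fold-change in MBC against E. coli across different concentrations of added purified LPS. Polymyxin B and kanamycin were run as comparators.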

Data set [3] has as its system E. coli ATCC25922 outer membrane. In words: outer membrane permeability assay. The settings on record: E. coli ATCC25922, 1 h treatment, 0.195–100 μM. Type of data set: cell-based, Escherichia coli. The method, boiled down:
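E. coli ATCC25922 was treated with test compound for 1 h, then probed with NPN. NPN fluorescence intensity served as the measure of outer-membrane permeability and was normalized to relative fluorescence intensity. Experiments were run in triplicate and reported as mean ± SD.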

For data set [4], the system named is S. aureus (ATCC 25923). The experiment in a line: in vivo efficacy, S. aureus-induced pneumonia. Set-up: species or system C57BL/6 mice. To be noted: 2 mg/kg intratracheal.
In data set [5] the test system is K. pneumoniae (ATCC 13883). In words: in vivo efficacy, K. pneumoniae-induced pneumonia. Set-up: species or system C57BL/6 mice. To be noted: 2 mg/kg intratracheal.

As to `NC[C@H]1O[C@H](O[C@H]2[C@H](O)[C@@H](O[C@H]3O[C@H](CO)[C@@H](O)[C@H](N)[C@H]3O)[C@H](N)C[C@@H]2N)[C@H](O)[C@@H](O)[C@@H]1O` [kanamycin], the “fold change in MBC in presence of E. coli 70S ribosome” value in data set [1] is on record as “antagonized”. In data set [2], the “fold change in MBC in presence of LPS” value is given as “no effect”.

With polymyxin B [PMB], the “fold change in MBC in presence of E. coli 70S ribosome” value in data set [1] is on record as “failed to affect activity”. The “fold change in MBC in presence of LPS” value in data set [2] is “fourfold”. For the same molecule, the “permeability of bacterial OM (NPN fluorescence)” value in data set [3] was “increased the permeability of bacterial OM in a dose-dependent manner”. In data set [4], the “efficacy in S. aureus-induced pneumonia” value is “ineffective”. Also, the survival rate in data set [5] is on record as 100%.
